Results as given in ChEMBL document CHEMBL1126896, “Preparation and anti-HIV activity of O-acylated heparin and dermatan sulfate derivatives with low anticoagulant effect” (J Med Chem, 1993).

What was measured:
[1] = system: MT4; test: Effective concentration to achieve 50% protection of MT-4 cells against the cytopathic effect of HIV-2; format: functional, cell-based
[2] = system: MT4; test: Selectivity index for CC50 (cytotoxic concentration based on reduction of viability of mock-infected MT-4 cells) to that of EC50 against HIV-2; format: functional
In short: (§1)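 MT-4 cells at 3 × 10^5 cells/mL were infected with HIV-1 IIIB or HIV-2 ROD at 100 CCID50/mL, or mock-infected, alongside serial compound dilutions. Viability was read by MTT after 5 days at 37 °C. CC50 comes from mock-infected cells and EC50 from protection against cytopathicity. Index = CC50/EC50.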

[3] = system: Human immunodeficiency virus 2; test: Antiviral activity against HIV-2 infected with LAV-2 EHO; format: functional, organism-based
[4] = system: Human immunodeficiency virus 2; test: Antiviral activity against HIV-2 infected with LAV-2 ROD; format: functional, organism-based
[5] = system: Human immunodeficiency virus 1; test: Antiviral activity against HIV-1 infected with HTLVIIIB; format: functional, organism-based
[6] = system: HuT78; test: Giant-cell formation between persistently HIV-1 infected HUT-78 cells and uninfected MOLT-4 cells; format: functional, cell-based
In short: (§2)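 MOLT-4 cells were co-cultured with an equal number of HUT-78 cells persistently infected with HIV-1 IIIB or HIV-2 ROD, with varying compound concentrations. Syncytia were counted by flow cytofluorography after 24 h. EC50 is the concentration giving 50% protection against giant-cell formation.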

[7] = system: Human immunodeficiency virus 1; test: Antiviral activity against HIV-1 infected with HTLVIIIB (TIBO); format: functional, organism-based
[8] = system: MT4; test: Selectivity index for CC50 (cytotoxic concentration based on the reduction of the viability of mock-infected MT-4 cells) to that of EC50 against HIV-1; format: functional; in short: as §1
[9] = system: Simian immunodeficiency virus; test: Antiviral activity against SIV; format: functional, organism-based
[10] = system: Human immunodeficiency virus 1; test: Antiviral activity against HIV-1 infected with […]; format: functional, organism-based
[11] = system: MT4; test: Effective concentration to achieve 50% protection of MT-4 cells against the cytopathic effect of HIV-1; format: functional, cell-based
[12] = system: Human immunodeficiency virus 1; test: Antiviral activity against HIV-1 infected with HIV-1HE; format: functional, organism-based
[13] = In vitro anticoagulant activity determined by clotting test of activated partial thromboplastin time (APTT) on a pool of human plasma; format: functional
In short: (§3)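 Activated partial thromboplastin time clotting test on pooled human plasma, run on an automatic coagulometer. Activities were calculated according to the European Pharmacopoeia.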

[14] = system: HuT78; test: Giant-cell formation between persistently HIV-2 infected HUT-78 cells and uninfected MOLT-4 cells; format: functional, cell-based; conditions: Homo sapiens, HuT78; read-out: EC50; in short: as §2
[15] = In vitro anticoagulant activity was determined by the clotting test of activated partial thromboplastin time (APTT) on a pool of human plasma; 1-2; format: functional; in short: as §3
[16] = Homo sapiens, MT4, read-out: EC50
[17] = Homo sapiens, HuT78, read-out: EC50

Row | Compound | EC50 ([1]; mt4) | Selectivity index [2] | EC50 [3] | EC50 [4] | EC50 [5] | EC50 ([6]; hut78) | EC50 [7] | Selectivity index [8] | EC50 [9] | EC50 [10] | EC50 ([11]; mt4) | EC50 [12] | APTT [13] | EC50 [1, 16] | EC50 [14] | EC50 [6, 17] | EC50 [11, 16] | APTT [15]
1 | O=C([O-])/C=C(\CO)OC1OC(COS(=O)(=O)[O-])C(OC2OC(C(=O)[O-])C(OC3OC(COS(=O)(=O)[O-])C(OC4OC(C(=O)[O-])C(OC5OC(COS(=O)(=O)[O-])C(O)C(O)C5NS(=O)(=O)[O-])C(O)C4OS(=O)(=O)[O-])C(O)C3NS(=O)(=O)[O-])C(O)C2OS(=O)(=O)[O-])C(O)C1NS(=O)(=O)[O-].[Na+].[Na+].[Na+].[Na+].[Na+].[Na+].[Na+].[Na+].[Na+].[Na+].[Na+] (stereo in doubt; 2a) | 6.3 µg/mL | >80 | 17.9 µg/mL | > 250 µg/mL | 1.5 µg/mL | > 500 µg/mL | 1.5 µg/mL | >327 | 150 µg/mL | 0.3 µg/mL | 1.53 µg/mL | 11.7 µg/mL | 4 IU mg-1 | – | – | – | – | –
2 | CCCC(=O)OC/C(=C\C(=O)OCc1ccccc1)OC1OC(COS(=O)(=O)[O-])C(OC2OC(C(=O)OCc3ccccc3)C(OC3OC(COS(=O)(=O)[O-])C(OC4OC(C(=O)OCc5ccccc5)C(OC5OC(COS(=O)(=O)[O-])C(O)C(OC(=O)CCC)C5NS(=O)(=O)[O-])C(OC(=O)CCC)C4OS(=O)(=O)[O-])C(OC(=O)CCC)C3NS(=O)(=O)[O-])C(OC(=O)CCC)C2OS(=O)(=O)[O-])C(OC(=O)CCC)C1NS(=O)(=O)[O-].[Na+].[Na+].[Na+].[Na+].[Na+].[Na+].[Na+].[Na+] (stereo unspecified) | – | >1190 | 1.3 µg/mL | 0.9 µg/mL | 0.2 µg/mL | – | 0.7 µg/mL | >1389 | 10.2 µg/mL | 0.2 µg/mL | – | 1.1 µg/mL | 4 IU mg-1 | 0.42 µg/mL | 1 µg/mL | 1 µg/mL | 0.36 µg/mL | –
3 | COC1C(NC(C)=O)C(OC2C(C(=O)[O-])OC(OC3C(NC(C)=O)C(OC4C(C(=O)[O-])OC(C)C(O)C4O)OC(CO)C3OS(=O)(=O)[O-])C(O)C2O)OC(CO)C1OS(=O)(=O)[O-].[Na+].[Na+].[Na+].[Na+] (stereo unspecified) | – | – | – | – | – | – | – | – | – | – | – | – | – | > 625 µg/mL | – | > 500 µg/mL | > 625 µg/mL | 1 IU mg-1
